In ChEMBL document CHEMBL1145441, “Synthesis and anti-HIV activity of new metabolically stable alkenyldiarylmethane non-nucleoside reverse transcriptase inhibitors incorporating N-methoxy imidoyl halide and 1,2,4-oxadiazole systems” (J Med Chem, 2007):
Activity calls are given as the source filed them.

Legend:
[1] = tested on: Human immunodeficiency virus 2; assay: Antiviral activity against HIV2 ROD in MT4 cells by MTT assay; type: functional, organism-based
In short: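 HIV-2 strain ROD infection of MT-4 cells; MTT cytoprotection read-out; EC50 is the 50% effective concentration against virus-induced cytopathicity; mean values from at least two separate experiments.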

[2] = molecular target: Human immunodeficiency virus type 1 reverse transcriptase (Human immunodeficiency virus 1, UniProt Q72547); assay: Inhibition of HIV1 recombinant reverse transcriptase
[3] = tested on: Human immunodeficiency virus 1; assay: Antiviral activity against HIV1 3B in MT4 cells by MTT assay; type: functional, organism-based; conditions: for EC50: Human immunodeficiency virus 1, 3B
In short: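 Cytoprotection read-out by MTT in MT-4 cells infected with HIV-1 strain IIIB; EC50 taken as the concentration giving 50% inhibition of viral cytopathicity; means of at least two separate experiments.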

[4] = Cytotoxicity against mock-infected MT4 cells; type: cell-based; conditions: human
In short: (§1)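 Mock-infected CEM-SS or MT-4 cells; CC50 defined as 50% cytotoxic concentration; means of at least two separate experiments.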

[5] = tested on: Human immunodeficiency virus 1; assay: Antiviral activity against HIV1 RF in CEM-SS cells by XTT assay; type: functional, organism-based; conditions: for EC50: Human immunodeficiency virus 1, RF
In short: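 HIV-1 RF infection of CEM-SS cells, with protection scored by XTT cytoprotection assay; EC50 defined as 50% effective concentration for inhibiting cytopathicity; means of at least two separate experiments.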

[6] = Cytotoxicity against mock-infected CEM-SS cells; type: cell-based; conditions: human; in short: as §1
[7] = Metabolic stability in rat plasma; type: ADME, cell-free
In short: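 Hydrolytic stability in rat plasma in vitro, with 1,1-diphenylethylene or benzophenone as internal standard; samples followed by HPLC; half-life reported in minutes as mean ± SD of at least two separate experiments.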

SMILES	Activity [1]	IC50 [2]	Activity [3]	CC50 [4]	Activity [5]	CC50 [6]	half-life [7]	EC50 [3]	EC50 [5]
CONC(=O)CCC/C=C(\c1cc(C)c(OC)c(C(=O)NOC)c1)c1cc(C)c2oc(=O)n(C)c2c1	inactive	> 100 µM	inactive	18.4 µM	inactive	5.4 µM			
CO/N=C(\F)c1cc(/C(=C\CCCC(=O)OC)c2cc(C)c3oc(=O)n(C)c3c2)cc(C)c1OC	inactive	0.55 µM		21 µM		3.9 µM	0.153 h	0.29 µM	0.5 µM
CO/N=C(\Br)CCC/C=C(\c1cc(C)c(OC)c(/C(Br)=N/OC)c1)c1cc(C)c2oc(=O)n(C)c2c1	inactive	0.85 µM		13.3 µM	inactive	2.1 µM	2.6 h	6.3 µM	
CO/N=C(\Cl)CCC/C=C(\c1cc(C)c(OC)c(/C(Cl)=N/OC)c1)c1cc(C)c2oc(=O)n(C)c2c1	inactive	0.6 µM		3.9 µM	inactive	1.3 µM	82.8 h		
CONC(=O)c1cc(/C(=C\CCCC(=O)OC(C)(C)C)c2cc(C)c3oc(=O)n(C)c3c2)cc(C)c1OC	inactive	> 100 µM	inactive	16.8 µM	inactive	5.2 µM			
CO/N=C(\F)c1cc(/C(=C\CCCc2nc(C)no2)c2cc(C)c3oc(=O)n(C)c3c2)cc(C)c1OC	inactive	0.67 µM		12.4 µM		2.9 µM	60.7 h	0.24 µM	0.7 µM
COC(=O)CCC/C=C(\c1cc(C)c(OC)c(C(=O)OC)c1)c1cc(C)c2oc(=O)n(C)c2c1	inactive	0.02 µM		16.9 µM		5.1 µM	0.0217 h		0.02 µM
COC(=O)CCCC=C(c1cc(C)c(OC)c(C(=O)OC)c1)c1cc(C)c(OC)c(C(=O)OC)c1	inactive	1 µM		6.1 µM		6 µM	0.0127 h		0.25 µM
